# Measured values gathered from unrelated publications.
# Each line is one published result; the experiments were not run side by side.
# Target: TGF-beta receptor type-2 (TGFBR2, Homo sapiens, UniProt P37173)
Structure (SMILES),test,setting,quantity,value
COc1ncccc1-c1cnn2ccc(N3CCN(C(=O)OC(C)C)CC3)nc12,"binding, competition with immobilised ligand",1 µM,remaining binding,100%
Cn1cncc1[C@](O)(COc1ccc(C#N)cc1-c1ccc(OC(F)(F)F)cc1)c1ccc(C#N)cc1,"cell-free assay, competition with immobilised ligand",1 µM,remaining binding,100%
COc1cc(Nc2ncc(F)c(Nc3ccc4c(n3)NC(=O)C(C)(C)O4)n2)cc(OC)c1OC,binding,10 µM,inhibition,75%
Nc1ncc(-c2nc(N3CCOCC3)nc(N3CCOCC3)n2)c(C(F)F)n1,"cell-free assay, competition with immobilised ligand",10 µM,remaining binding,69%
CC(C)(C)c1cc(C=C(C#N)C#N)cc(Br)c1O,"enzyme activity, inhibitor",0.5 µM,remaining activity,93.8%
Cc1nn(C)cc1-c1nc2c(N3CCN(Cc4ccc(Cl)cc4)CC3)c(Cl)cnc2[nH]1,"binding, competition with immobilised ligand",1 µM,remaining binding,100%
O=c1[nH]c2ccccc2n1C1CCN(Cc2ccc(-c3[nH]c4cc5ncnc5cc4nc3-c3ccccc3)cc2)CC1,cell-free assay,0.5 µM,remaining signal,95.5%
N#CC1(c2ccccn2)CCN(Cc2cc(C(=O)O)c(=O)n3ccccc23)CC1,"cell-free assay, competition with immobilised ligand",1 µM,remaining binding,93%
